According to ChEMBL document CHEMBL4017500 (J Med Chem, 2017):
Active and inactive are the calls of the source. The rule behind the calls is not given here.

Experiments:
[1] = molecular target: Carbonic anhydrase 2 (Homo sapiens) (UniProt P00918); test: Inhibition of human carbonic anhydrase 2 at 50 to 100 uM using p-nitrophenyl acetate as substrate preincubated for 10 mins followed by substrate addition measured for 15 mins
In short: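 hCAII (100 nM) in 50 mM HEPES pH 8.0 pre-incubated with inhibitor for 10 min at 30 °C. p-Nitrophenyl acetate (500 μM) then added and absorbance at 405 nm followed 15 min. Activity relative to no-inhibitor wells, with 50 μM benzene sulfonamide as 0%. Run in triplicate.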

[2] = Selectivity ratio of compound effect for inhibition of bacterial MBP-fused NDM1 expressed in Escherichia coli BL21(DE3) to compound effect for inhibition of human MMP2 (Tyr110 to Asp452 residues) expressed in yeast
Bacteria [3] = test: Binding affinity to bacterial CoCoNDM-1 expressed in Escherichia coli BL21(DE3) assessed as metal stripping at 2 equiv by 1H NMR spectroscopic method
In short: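 Apo-NDM-1 concentrated to ~1 mM and loaded with 2 equiv CoCl2. Samples in 50 mM HEPES, 150 mM NaCl, 10% D2O, pH 6.8. Compounds from 50–100 mM DMSO stocks titrated in ~5 μL aliquots. 1H spectra recorded at 292 K, 300.16 MHz.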

Bacteria [4] = test: Binding affinity to bacterial CoCoNDM-1 expressed in Escherichia coli BL21(DE3) assessed as CoCoNDM-1-compound ternary complex formation at 1 equiv by 1H […] spectroscopic method
Bacteria [5] = test: Binding affinity to bacterial NDM-1 expressed in Escherichia coli BL21(DE3) assessed as Zn2+ stripping at 24 uM after 30 mins by equilibrium dialysis method relative to control
In short: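 NDM-1 (8 μM final) in 50 mM HEPES pH 7.5 mixed with compound at 0–128 μM for 30 min. Then dialyzed 4 h against metal-free 50 mM HEPES pH 7.5. Residual Zn(II) measured by ICP-AES at 213.856 nm.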

Escherichia coli [6] = test: Inhibition of NDM1 in Escherichia coli isolate Ch8.69 assessed as potentiation of imipenem-induced antibacterial activity by measuring imipenem MIC at 100 mg/L after 18 to 20 hrs by broth microdilution assay (reference value: 4 mg/L)
Escherichia coli [7] = test: Inhibition of NDM1 in Escherichia coli isolate Ch8.72 assessed as potentiation of imipenem-induced antibacterial activity by measuring imipenem MIC at 100 mg/L after 18 to 20 hrs by broth microdilution assay (reference value: 16 mg/L)
Escherichia coli [8] = test: Inhibition of NDM1 in Escherichia coli isolate Ah8.74 assessed as potentiation of imipenem-induced antibacterial activity by measuring imipenem MIC at 100 mg/L after 18 to 20 hrs by broth microdilution assay (reference value: 8 mg/L)
Escherichia coli [9] = test: Inhibition of NDM1 in Escherichia coli isolate Ah8.75 assessed as potentiation of imipenem-induced antibacterial activity by measuring imipenem MIC at 100 mg/L after 18 to 20 hrs by broth microdilution assay (reference value: 16 mg/L)
[10] = molecular target: Metallo-beta-lactamase type 2 (Klebsiella pneumoniae) (UniProt C7C422); test: Inhibition of NDM1 in Klebsiella pneumoniae isolate Pd1.50 assessed as potentiation of imipenem-induced antibacterial activity by measuring imipenem MIC at 100 mg/L after 18 to 20 hrs by broth microdilution assay (reference value: 8 mg/L)
Chain of Metallo-beta-lactamase type 2 (Klebsiella pneumoniae) (C7C422 whole entry): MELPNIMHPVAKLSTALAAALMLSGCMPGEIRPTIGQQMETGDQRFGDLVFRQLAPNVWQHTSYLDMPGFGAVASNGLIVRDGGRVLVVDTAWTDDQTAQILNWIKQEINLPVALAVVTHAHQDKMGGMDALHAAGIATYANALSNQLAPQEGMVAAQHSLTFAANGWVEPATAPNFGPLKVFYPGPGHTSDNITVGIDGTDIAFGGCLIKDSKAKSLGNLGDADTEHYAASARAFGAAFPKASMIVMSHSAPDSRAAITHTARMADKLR

[11] = molecular target: Metallo-beta-lactamase type 2 (Klebsiella pneumoniae) (UniProt C7C422); test: Inhibition of NDM1 in Klebsiella pneumoniae isolate Pd1.53 assessed as potentiation of imipenem-induced antibacterial activity by measuring imipenem MIC at 100 mg/L after 18 to 20 hrs by broth microdilution assay (reference value: 8 mg/L)
[12] = molecular target: Metallo-beta-lactamase type 2 (Klebsiella pneumoniae) (UniProt C7C422); test: Inhibition of NDM1 in Klebsiella pneumoniae isolate Pd1.55 assessed as potentiation of imipenem-induced antibacterial activity by measuring imipenem MIC at 100 mg/L after 18 to 20 hrs by broth microdilution assay (reference value: 8 mg/L)
[13] = molecular target: Metallo-beta-lactamase type 2 (Klebsiella pneumoniae) (UniProt C7C422); test: Inhibition of NDM1 in Klebsiella pneumoniae isolate Cm1.63 assessed as potentiation of imipenem-induced antibacterial activity by measuring imipenem MIC at 100 mg/L after 18 to 20 hrs by broth microdilution assay (reference value: 8 mg/L)
Escherichia coli [14] = test: Effect on growth of Escherichia coli isolate Ch8.70 at 100 mg/L after 18 to 20 hrs by broth microdilution assay
In short: (§1)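 Mueller-Hinton broth microdilution per CLSI, triplicate. blaNDM-1 clinical isolates grown from OD600 0.1 to 0.224 (~1–2 × 10^8 CFU/mL), diluted 3 μL into 4997 μL MH, and 100 μL added to 100 μL of compound (100 mg/L) alone. Incubated 37 °C for 18–20 h, then scored for growth.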

Escherichia coli [15] = test: Effect on growth of Escherichia coli isolate Ch8.72 at 100 mg/L after 18 to 20 hrs by broth microdilution assay; in short: as §1
Escherichia coli [16] = test: Effect on growth of Escherichia coli isolate Ah8.73 at 100 mg/L after 18 to 20 hrs by broth microdilution assay; in short: as §1
Klebsiella pneumoniae = test: Effect on growth of Klebsiella pneumoniae isolate Cm1.63 at 100 mg/L after 18 to 20 hrs by broth microdilution assay; in short: as §1
HEK293 [17] = test: Cytotoxicity against HEK293 cells assessed as reduction in cell viability up to 400 uM after 4 to 24 hrs by Cell-titer blue reagent based spectrophotometric assay; details: human
In short: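 HEK293 cells seeded at 10,000/well 12 h before treatment. Exposed to compound or DMSO vehicle for 4 or 24 h in DMEM with 10% serum and penicillin-streptomycin, n=6 per treatment per time point. Cell-Titer Blue added for 1 h, fluorescence read at 536ex/595em. Viability relative to vehicle (=1.0); ANOVA with Tukey post-hoc.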

HEK293 [18] = test: Cytotoxicity against HEK293 cells assessed as change in morphology up to 400 uM after 4 to 24 hrs by microscopic assay; assay type: cell-based; details: human
In short: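 HEK293 cells treated as in the viability assay (4 or 24 h, DMSO vehicle control). Imaged by epifluorescence microscopy at 20X magnification to assess growth and morphology.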

[19] = system: histone deacetylase 1/6 (Homo sapiens); test: Selectivity ratio of compound effect for inhibition of bacterial MBP-fused NDM1 expressed in Escherichia coli BL21(DE3) to compound effect for inhibition of human histone deacetylases HDAC-1/HDAC-6
[20] = molecular target: Metallo-beta-lactamase type 2 (Serratia marcescens, UniProt P52699); test: Inhibition of Serratia marcescens IMP1 expressed in Escherichia coli BL21(DE3) using fluorocillin as substrate preincubated for 10 mins followed by substrate addition measured after 20 mins by HTS assay
Chain of Metallo-beta-lactamase type 2 (P52699 whole entry): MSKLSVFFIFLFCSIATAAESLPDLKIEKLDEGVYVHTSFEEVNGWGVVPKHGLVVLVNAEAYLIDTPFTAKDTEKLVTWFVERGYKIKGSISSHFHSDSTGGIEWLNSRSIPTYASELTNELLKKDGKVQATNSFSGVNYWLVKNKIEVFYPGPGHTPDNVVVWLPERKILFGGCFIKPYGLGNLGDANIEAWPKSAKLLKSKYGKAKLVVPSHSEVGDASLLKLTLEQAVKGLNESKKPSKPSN

Beta-lactamase VIM-2 = Beta-lactamase VIM-2 (Pseudomonas aeruginosa, UniProt Q9K2N0); test: Inhibition of Pseudomonas aeruginosa VIM2 expressed in Escherichia coli BL21(DE3) using fluorocillin as substrate preincubated for 10 mins followed by substrate addition measured after 20 mins by HTS assay

Nc1cccc(-c2cc(C(=O)O)nc(C(=O)O)c2)c1
inhibition [1]: < 50% | Selectivity ratio [2]: 100 to 1000 | Activity (Bacteria [3]): Active | Activity (Bacteria [4]): Active | Activity (Bacteria [5]): 10 to 20% | MIC (Escherichia coli [6]): 0.5 µg/mL | MIC (Escherichia coli [7]): 0.5 µg/mL | MIC (Escherichia coli [8]): 0.5 µg/mL | MIC (Escherichia coli [9]): 0.5 µg/mL | MIC [10]: 0.5 µg/mL | MIC [11]: 0.5 µg/mL | MIC [12]: 0.5 µg/mL | MIC [13]: 1 µg/mL | Activity (Escherichia coli [14]): Non-Toxic | Activity (Escherichia coli [15]): Non-Toxic | Activity (Escherichia coli [16]): Non-Toxic | Activity (Klebsiella pneumoniae): Non-Toxic | Activity (HEK293 [17]): Non-Toxic | Activity (HEK293 [18]): Non-Toxic | Selectivity ratio [19]: 500 to 1000 | IC50 [20]: 240 nM | IC50 (Beta-lactamase VIM-2): 210 nM
